# Screening results: PubChem BioAssay, several laboratories
# APP 5'UTR act = activates APP 5'UTR luciferase reporter | 190,000 compounds, 1% hits | SH-SY5Y APP 5'UTR luciferase reporter, luminescence; zero percent = DMSO vehicle wells | activation, % at 2 µM;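 active means activation above a set limit, based on mean plus 3 SD of controls, cut at about 140% in these data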
# STAT1 inh = STAT1 signaling inhibition | NIH 3T3 STAT1-luciferase reporter, IFN-gamma, luminescence | inhibition, % at 5.5 µM | 200,000 compounds, 0.35% hits;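 active means inhibition above a set limit, the mean inhibition across all tested compounds plus 3 SD, cut at about 34% in these data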;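 further: 0% = IFN-gamma with DMSO and 100% = IFN-gamma with 300 µM nifuroxazide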
# STAT3 inh = reduces IL-6 driven STAT3 reporter signal. U3A cells, IL-6 STAT3-luciferase reporter, luminescence; host cell line lacks STAT1. inhibition, % at 5.5 µM. 190,000 compounds, 0.89% hits. AID 862;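 active means inhibition above the mean inhibition across all screened compounds plus 3 SD, cut at about 44% in these data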;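 further: 0% = DMSO only wells and 100% = 100 µM nifuroxazide control wells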
# STAT1 act = activators of IFN-gamma induced STAT1 signaling; NIH 3T3 STAT1-luciferase reporter, luminescence; 100% = IFN-gamma alone, no compound; activation (% of control), % at 5.5 µM; 200,000 compounds, 2.6% hits;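 active means activation above the screen-wide mean activation plus 3 SD, cut at about 130% in these data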;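 further: raw ratio to IFN-gamma control signal so 100% means no change and 0% no light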
# NF-kB neuron act = raises NF-kB expression in human neuronal cells. NF-kB reporter expression; hits give high values. fold change at 12.5 µM. 190,000 compounds, 1.6% hits. AID 1239; in the data active means fold change above about 3.3
# STAT3 activator = activators of IL-6 induced STAT3 signaling; U3A cells, IL-6 STAT3-luciferase reporter, luminescence; 100% = signal with IL-6 EC80 alone; activation (% of control), % at 5.6 µM; 190,000 compounds, 0.91% hits;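 active means activation above the screen-wide mean of compound activation plus 3 SD, cut at about 130% in these data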;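 further: 0% = background luminescence of wells with medium and substrate only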
#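 Test system: STAT3-luciferase reporter U3A cells; Detection: reporter luminescence signal; Times: 1 h compound pre-exposure, 6 h IL-6 stimulation, 37 °C; Benchmarks: IL-6-only high control; Also added: IL-6 stimulus at 33 ng/mL final.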
# An asterisk follows results filed as active; x = no result given. A selection: hits, their analogues and other compounds. The true share with any hit is near 4.9%.
SMILES,APP 5'UTR act,STAT1 inh,STAT3 inh,STAT1 act,NF-kB neuron act,STAT3 activator
COc1cccc(/C=C2/CN(C)CC3=C2OC(N)=C(C#N)C3c2cccc(OC)c2)c1 (configuration not stated),4,-15,6,114,1,97
Cc1ccc(S(=O)(=O)NNC(=O)C(=O)NNS(=O)(=O)c2ccc(C)cc2)cc1,6,4,5,94,1.1,99
Cc1cc2cc3c(cc2nc1SCc1ccccn1)OCCO3,37,7,-4,94,1.4,103
COc1ccc(-n2ncc3c(NCCCN4CCOCC4)ncnc32)cc1,85,-38,-6,135*,0.74,108
COc1ccc(/C=N/OC(=O)Nc2ccccc2OC)cc1,92,-8,33,107,6.3*,75
Cc1cc(NC2CCCCC2)n2c(n1)nc1ccccc12,8,-4,9,103,5.4*,98
c1ccc(-n2nnnc2SCc2cn3ccccc3n2)cc1,0,9,15,92,1.4,91
CN(c1nc(-c2ccc(Br)cc2)cs1)C1CCS(=O)(=O)C1 (configuration not stated),14,-32,14,130*,1.9,94
CN1c2ccccc2C(=O)NC1c1ccc(Cl)cc1 (configuration not stated),3,6,15,93,1.2,93
CCn1ccc(C(=O)Nc2cccc(Cl)c2)n1,51,-46,3,141*,2.3,104
CCc1cc2c3c(c1)C1(C(=O)N3C(C)(C)C=C2C)C(C#N)=C(N)Oc2[nH]c(=O)[nH]c(=O)c21 (configuration not stated),-9,-2,-4,100,2.6,104
Cc1cc(/C=C2/C(=O)NN(c3ccccc3)C2=O)c(C)n1-c1cccc(O)c1,181*,-16,24,114,0.92,76
O=C(CN1C(=O)c2ccccc2S1(=O)=O)c1ccccc1,-3,62*,65*,44,0.15,50
O=C(Nc1nc2ccc(Cl)cc2s1)C1CCCO1 (configuration not stated),102,-48,16,144*,4.6*,90
O=C(NCCCn1ccnc1)/C(=C\c1cccnc1)NC(=O)c1cccc(Br)c1,15,-4,-10,104,1,109
O=C(CSc1nc(-c2ccc(F)cc2)cs1)N1CCOCC1,31,-30,21,129*,1.9,85
Cn1cccc1/C=C(/C#N)C(N)=S,16,0,4,100,1.1,99
O=C(/C=C/Nc1ccc(F)cc1)c1ccco1,146*,-24,29,127,5.1*,77
O=C(NC(=S)Nc1c(Cl)ccc2nsnc12)c1ccco1,26,2,1,98,0.8,101
Cc1ccc(NC(=O)CCCc2ccccc2)nc1,73,-43,-6,138*,1.2,112
CC(=O)Nc1c(O)c2ccccc2[nH]c1=O,4,14,-3,85,1.2,106
COc1ccc(-c2nnc(SCC(=O)Nc3cccc(Cl)c3)o2)cc1,214*,-7,4,106,1.2,101
NNc1nc2c(-c3ccc(F)cc3)nnn2c2ccccc12,134,-49,-23,141*,0.97,119
O=C(COC(=O)c1ccc(O)cc1)Nc1ccc(Cl)cc1,-1,-3,-16,99,1.3,117
C/C(=N\NC(=O)c1c(Br)c(C)nn1C)c1ccc(NC(=O)c2ccoc2C)cc1,-12,-22,2,120,1,99
SMILES,APP 5'UTR act,STAT1 inh,STAT3 inh,STAT1 act,NF-kB neuron act,STAT3 activator
O=[N+]([O-])c1cccc2ccc(/C=C/c3ccc(Cl)cc3)nc12,23,-14,-24,113,2,115
Cc1ccc(N=Nc2c(N)nn3c(N)c(C#N)c(C)nc23)cc1,-7,-34,33,129*,0.94,74
CCN=c1scc(-c2ccco2)n1/N=C/c1ccc(O)cc1,78,-11,23,110,1.1,86
CC(C)c1ccc(C(=O)NN2C(=O)C3CCCCC3C2=O)cc1 (configuration not stated),55,-48,17,144*,1.6,92
CCN(CC)S(=O)(=O)c1ccc(Cl)c(NC(=O)COC(=O)/C=C/c2ccc(O)c(OC)c2)c1,-10,1,-9,99,1.1,108
Oc1cccc(-c2nc3ccc4ccccc4c3c3c2CCC3)c1,88,-45,-17,142*,3.8*,114
CCc1ccc(NC(=O)Nc2cccc(OC)c2)cc1,161*,-52,8,146*,2.5,104
Cc1ccsc1C1NC(=O)c2c(sc3c2CCCC3)N1 (configuration not stated),83,-35,-2,133*,1.8,108
COC(=O)c1ccnc(SCC(=O)c2ccccc2)c1,119,-35,4,132*,2,104
CCN(CC)C(=O)c1cc2sc3ccccc3c2s1,76,-45,17,142*,2.7,87
O=C(Nc1cccnc1)c1ccc(C(=O)Nc2cccnc2)cc1,1,-1,6,100,0.87,97
CCCCC(=O)NC(=S)Nc1cccc(NC(=O)c2ccccc2)c1,-6,-3,4,100,1,100
O=C(NCCN1C(=O)C2C3C=CC(C3)C2C1=O)Nc1cccnc1 (configuration not stated),-3,1,8,99,0.97,101
O=C(Cc1ccccc1)N/N=C/c1ccc2c(c1)OCO2,84,-22,-13,120,2,119
Nc1c(-c2ccccc2)c(CSc2nc3ccccc3[nH]2)nn1-c1ccc(C(=O)O)cc1,-1,1,1,99,1.1,104
Cn1c(=O)c2c(nc(N3CCc4ccccc4C3)n2C)n(C)c1=O,15,-1,-19,100,0.92,117
COc1ccc(Nc2ncc(C(=O)N3CCN(Cc4ccccc4)CC3)c3ccccc23)cc1,-8,-5,4,104,0.49,100
COc1ccc(CCN(C)C(=O)CSc2nnnn2C)cc1OC,-10,-8,9,107,1,94
Cc1ccc2nc(=O)c(NNc3ccccc3)cnc2c1,18,-43,21,139*,1.7,88
CC1CCCN(C(=O)CSc2cnc3ccccc3n2)C1 (configuration not stated),2,-17,-14,116,1.9,117
O=C(Nc1ccc(F)c([N+](=O)[O-])c1)C(=O)c1c(O)[nH]c2ccccc12,-21,0,14,102,1.5,92
CCN(CC)S(=O)(=O)c1cccc(C(=O)OCC(=O)NC(C)c2ccccc2)c1 (configuration not stated),31,0,5,100,1.2,98
O=C(Nc1ccc2c(c1)ncn2-c1ccccc1)c1ccco1,70,-55,9,140*,1.2,95
O=C1CN(c2nc(-c3cccnc3)nc3sc4c(c23)CCCC4)CCN1,20,-9,6,106,0.49,105
CC(C)Oc1cccc(C(=O)NC2=NCCS2)c1,86,-37,8,132*,2.1,102
CC1CCN(c2ccc(C(=O)NCc3ccco3)cc2[N+](=O)[O-])CC1,13,-5,4,105,1.3,99
Cc1nc(Nc2ccc(C(=O)O)cc2)sc1-c1ccccc1,160*,-33,72*,131*,x,41
COc1ccc(N(C(=O)CNC(=O)c2cccs2)C(C(=O)NCC2CCCO2)c2ccccc2)cc1 (configuration not stated),-8,10,4,89,0.86,98
